This note sets out measurements from ChEMBL document CHEMBL1156686, “Xanthine oxidase-activated prodrugs of thymidine phosphorylase inhibitors” (Eur J Med Chem, 2008).

The source made the active and inactive calls. The calls are words filed in the database; no cut-off is given here.

Assay [1] has as its target Thymidine phosphorylase (Escherichia coli K-12) (UniProt P07650). The experiment in a line: Inhibition of Escherichia coli thymidine phosphorylase at 158 uM. The essentials: (§1)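 Recombinant E. coli TP (0.00883 U per 0.2 ml) added to start a continuous spectrophotometric assay. Mix: 0.13 mM 5-nitro-2'-deoxyuridine substrate in 0.1 M potassium phosphate, pH 7.4, 25 °C, read at 355 nm in a microplate. Initial velocity compared with the mean of at least two no-inhibitor controls. Where derived, IC50 used at least five concentrations spanning the value.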

Assay [2] has the same target. The experiment in a line: Inhibition of Escherichia coli thymidine phosphorylase at 73.7 to 147.7 uM. The essentials: as §1
Assay [3] shares this target. Description: Inhibition of Escherichia coli thymidine phosphorylase at 68.4 to 136.9 uM. In short, it runs like this:
as §1

Assay [4] shares this target. Description: Inhibition of Escherichia coli thymidine phosphorylase at 74 to 148 uM. In short, it runs like this:
as §1

For assay [5] the target is unchanged. The experiment in a line: Inhibition of Escherichia coli thymidine phosphorylase at 45 uM. The essentials:
as §1

Assay [6] shares this target. Description: Inhibition of Escherichia coli thymidine phosphorylase at 163 uM. In short, it runs like this:
as §1

Assay [7] has the same target. Description: Inhibition of Escherichia coli thymidine phosphorylase at 106.3 to 212.6 uM. The essentials:
as §1

In assay [8] the target is T1, Thymidine phosphorylase (Homo sapiens) (UniProt P19971).
T1 sequence (whole entry): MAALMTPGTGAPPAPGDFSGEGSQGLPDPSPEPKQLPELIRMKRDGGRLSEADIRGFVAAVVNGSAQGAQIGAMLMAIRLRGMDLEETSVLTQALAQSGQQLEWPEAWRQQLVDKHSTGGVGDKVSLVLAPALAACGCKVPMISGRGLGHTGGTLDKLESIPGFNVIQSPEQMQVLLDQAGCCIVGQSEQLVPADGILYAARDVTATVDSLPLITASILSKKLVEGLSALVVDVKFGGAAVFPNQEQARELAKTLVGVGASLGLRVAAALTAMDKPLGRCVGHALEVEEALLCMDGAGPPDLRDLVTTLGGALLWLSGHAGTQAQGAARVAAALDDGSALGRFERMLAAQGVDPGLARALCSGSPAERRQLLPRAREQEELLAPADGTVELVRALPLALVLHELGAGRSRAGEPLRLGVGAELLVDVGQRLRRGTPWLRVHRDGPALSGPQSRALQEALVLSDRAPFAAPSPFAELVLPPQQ
Description: Inhibition of human recombinant thymidine phosphorylase at 62.3 uM. The essentials:
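Recombinant human TP expressed in V79 Chinese hamster cells; continuous spectrophotometric assay at 355 nm, 25 °C. Uses 0.33 mM 5-nitro-2'-deoxyuridine substrate in 0.1 M potassium phosphate pH 7.4. Reaction started by adding enzyme. Inhibition taken from initial velocity relative to the mean of at least two no-inhibitor controls.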

For assay [9], the target named is Thymidine phosphorylase (Escherichia coli K-12) (UniProt P07650). The experiment in a line: Inhibition of Escherichia coli thymidine phosphorylase at 47.2 uM. The essentials: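 Recombinant E. coli TP; continuous spectrophotometric assay at 355 nm, 25 °C, 0.2 ml. Contains 0.13 mM 5-nitro-2'-deoxyuridine substrate in 0.1 M potassium phosphate pH 7.4. Reaction started with TP (0.00883 U/0.2 ml). Inhibitor added from stock. Initial velocity compared with the mean of at least two no-inhibitor controls.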

Assay [10] shares this target. The experiment in a line: Inhibition of Escherichia coli thymidine phosphorylase at 66 uM. In short, it runs like this:
as §1

For assay [11] the target is unchanged. The experiment in a line: Inhibition of Escherichia coli thymidine phosphorylase at 103.6 to 207.2 uM. In short, it runs like this: as §1

Thymidine phosphorylase (Escherichia coli K-12), sequence (P07650 whole entry, looked up): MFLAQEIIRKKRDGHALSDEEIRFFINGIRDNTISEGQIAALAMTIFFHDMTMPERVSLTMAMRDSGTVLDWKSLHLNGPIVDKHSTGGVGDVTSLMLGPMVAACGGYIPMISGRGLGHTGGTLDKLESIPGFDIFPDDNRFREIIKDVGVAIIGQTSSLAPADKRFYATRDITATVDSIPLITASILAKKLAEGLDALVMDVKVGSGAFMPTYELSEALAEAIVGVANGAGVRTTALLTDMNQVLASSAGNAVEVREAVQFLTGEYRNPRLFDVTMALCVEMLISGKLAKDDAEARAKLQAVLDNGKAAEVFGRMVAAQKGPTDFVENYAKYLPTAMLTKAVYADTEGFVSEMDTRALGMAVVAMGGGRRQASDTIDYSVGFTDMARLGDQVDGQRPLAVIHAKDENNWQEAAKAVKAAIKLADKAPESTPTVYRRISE

Take `O=c1[nH]c(=O)c2nc[nH]c2[nH]1`: the outcome in assay [1] was inactive.
`Nc1nc[nH]c(=O)c1Br`: the result in assay [2] was inactive.
On to `Nc1[nH]c(=O)ncc1Br`, for which the outcome in [3] was inactive.
Regarding `O=c1ncc2cc[nH]c2[nH]1`, in assay [4], the outcome was inactive.
Consider `O=c1[nH]c(=S)[nH]c2[nH]ccc12`, for which, in [5], the result was inactive.
For the compound `O=c1nccc2[nH]ccn12`, in assay [6], the result was inactive.
`Nc1ncncc1Br`: the outcome in assay [7] was inactive.
As to `N=C1CCCN1Cc1nc[nH]c(=O)c1Cl`, the result in [8] and in assay [9] was inactive.
Regarding `Cc1nc[nH]c(=O)c1Cl`, in assay [10], the outcome was inactive.
For `O=c1[nH]cnc2[nH]ccc12`, in assay [11], the outcome was inactive.
